# Experimental data from different studies.
# pIC50: −log10 of the molar value.
# Target: Cytochrome P450 2C19 (CYP2C19, Homo sapiens, UniProt P33261)
# Observed: enzyme activity
# Mode: inhibitor
SMILES,assay,test system,conditions,quantity,value
CCc1cc(/C(C)=N/OCc2ccc(C3CCCCC3)c(C(F)(F)F)c2)ccc1CN1CC(C(=O)O)C1,,"human, liver microsomes","100 µM, 20 min",inhibition,9.4%
CCN(Cc1cnc2nc(N)nc(N)c2n1)c1ccc(C(=O)N2CCC(C(=O)OC)CC2)cc1,luciferase,,10 µM,inhibition,-11.1%
C[C@@H](c1ccc2nccn2c1)n1nnc2ncc(-c3cnn(C)c3)nc21,,"human, liver microsomes",pH 7.4,pIC50,4.00
N=C(N)N1CC=C(c2coc(C(=O)Nc3ccc(C4=CCN(C(=N)N)CC4)c(F)c3)c2)CC1,,liver microsomes,10 µM,inhibition,2.2%
C=CC(=O)Nc1cc(Nc2nccc(Nc3cc(Cl)c(F)cc3C(C)(C)O)n2)c(OC)cc1N1CC[C@@H](N(C)C)C1,,"human, liver microsomes",10 µM,inhibition,< 20%
Nc1nc(N)c2nc(CNc3ccc(C(=O)N4CCC(C(=O)O)CC4)cc3)cnc2n1,luciferase,,10 µM,inhibition,-18.1%
N=C(N)NCc1ccc(NC(=O)C23CCC(C(=O)Nc4ccc(C5=CCN(C(=N)N)CC5)cc4)(CC2)CC3)cc1,,liver microsomes,10 µM,inhibition,28.6%
COc1ccc(Oc2ccc(CN(Cc3ccccc3)Cc3cnc4nc(N)nc(N)c4n3)cc2)cc1,luciferase,,10 µM,inhibition,102%
O=C(Nc1c2c(cc3c1CCC3)CCC2)NS(=O)(=O)/C=C/c1nccs1,,"human, liver microsomes","2 µM, pH 7.4",inhibition,8.8%
